Series [1] in a line: Terminal half life in Wistar rat at 1 mg/kg, iv or 1 mg/kg, po. The class given is ADME, organism-based. The conditions noted are these: in vivo, read-out: beta t1/2.
Another series deals with Cytochrome P450 2C19 (Homo sapiens, UniProt P33261). Briefly: Inhibition of human CYP2C19 by microtiter plate assay. It counts as ADME.
Another series addresses Cytochrome P450 3A4 (Homo sapiens, UniProt P08684). Kind of series: Inhibition of human CYP3A4 by microtiter plate assay. It counts as ADME.
Series [2] is described as follows: Metabolic stability in human liver microsomes at 1 uM by HPLC. It counts as ADME, Microsome. The conditions noted are these: read-out: Stability. The method in brief: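 Test compound was incubated with liver microsomes for 30 min. Stability is expressed as the percentage of parent compound remaining at the end of incubation.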
(Liver microsomes are a subcellular fraction often used to study metabolism.)

A short description of series [3]: Oral bioavailability in Wistar rat at 1 mg/kg. It counts as ADME, organism-based. The conditions noted are these: in vivo.
The nature of series [4]: Clearance in Wistar rat at 1 mg/kg, iv or 1 mg/kg, po. The class given is ADME, organism-based. The conditions noted are these: in vivo.
Series [5] concerns the target T1, B2 bradykinin receptor (Homo sapiens, UniProt P30411).
T1 sequence (P30411 whole entry): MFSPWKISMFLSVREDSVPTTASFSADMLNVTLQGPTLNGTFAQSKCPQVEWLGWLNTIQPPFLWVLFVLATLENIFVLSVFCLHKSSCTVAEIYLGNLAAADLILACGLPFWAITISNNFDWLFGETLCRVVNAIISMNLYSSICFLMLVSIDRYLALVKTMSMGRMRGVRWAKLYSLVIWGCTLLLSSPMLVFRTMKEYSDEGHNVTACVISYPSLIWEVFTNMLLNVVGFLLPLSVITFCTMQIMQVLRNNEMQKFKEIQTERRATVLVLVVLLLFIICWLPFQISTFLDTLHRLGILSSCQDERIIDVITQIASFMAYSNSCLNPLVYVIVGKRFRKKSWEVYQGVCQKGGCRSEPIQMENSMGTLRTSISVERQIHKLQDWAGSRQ
Briefly: Antagonist activity at B2 receptor in human HF15 cells assessed as inhibition of bradykinin-induced calcium mobilization. It counts as functional, cell-based.

Series [6] addresses T1, B2 bradykinin receptor. Briefly: Displacement of [3H]bradykinin from human recombinant B2 receptor expressed in HEK293 cells. It counts as cell-based.

Chain of Cytochrome P450 2C19 (P33261 whole entry): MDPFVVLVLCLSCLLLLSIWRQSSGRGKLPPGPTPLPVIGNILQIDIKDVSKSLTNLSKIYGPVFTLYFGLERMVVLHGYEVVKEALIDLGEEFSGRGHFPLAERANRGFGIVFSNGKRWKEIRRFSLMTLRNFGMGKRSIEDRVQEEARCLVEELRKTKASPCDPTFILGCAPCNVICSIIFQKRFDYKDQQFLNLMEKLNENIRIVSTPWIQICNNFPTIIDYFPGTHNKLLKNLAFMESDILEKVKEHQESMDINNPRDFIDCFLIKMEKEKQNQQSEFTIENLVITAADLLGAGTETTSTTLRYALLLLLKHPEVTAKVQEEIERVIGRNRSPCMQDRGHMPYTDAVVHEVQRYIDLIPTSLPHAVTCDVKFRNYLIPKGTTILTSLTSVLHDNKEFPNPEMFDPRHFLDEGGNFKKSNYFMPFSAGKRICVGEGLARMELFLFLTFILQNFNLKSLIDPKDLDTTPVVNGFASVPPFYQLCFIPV
Chain of Cytochrome P450 3A4 (P08684 whole entry): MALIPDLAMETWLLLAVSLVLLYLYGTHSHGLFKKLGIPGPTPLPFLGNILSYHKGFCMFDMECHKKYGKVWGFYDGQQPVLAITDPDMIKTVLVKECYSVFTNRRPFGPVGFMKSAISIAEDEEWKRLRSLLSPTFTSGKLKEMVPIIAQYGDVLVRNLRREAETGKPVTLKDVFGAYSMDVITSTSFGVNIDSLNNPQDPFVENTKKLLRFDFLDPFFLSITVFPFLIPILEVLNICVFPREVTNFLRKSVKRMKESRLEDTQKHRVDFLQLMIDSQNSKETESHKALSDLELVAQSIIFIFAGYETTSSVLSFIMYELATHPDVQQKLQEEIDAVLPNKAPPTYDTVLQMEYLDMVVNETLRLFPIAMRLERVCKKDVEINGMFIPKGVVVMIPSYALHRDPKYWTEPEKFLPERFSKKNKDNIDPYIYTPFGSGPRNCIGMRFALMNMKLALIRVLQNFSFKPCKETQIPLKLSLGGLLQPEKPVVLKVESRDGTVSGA

For the compound `Cc1cc(-c2[nH]ncc2C)c2cccc(OCc3c(C)ccnc3Cn3cccc(C(F)(F)F)c3=O)c2n1`, the half-life in series [1] was determined as 1.12 h. Moreover, the half-inhibitory concentration (IC50) (in general, the midpoint of a concentration-inhibition curve) against Cytochrome P450 2C19 is above 5000 nM; on Cytochrome P450 3A4, 3800 nM; on B2 bradykinin receptor [5] it was 1.1 nM; at B2 bradykinin receptor [6] it was 8.7 nM. Moreover, in series [2], the remaining at 1 µM stood at 21%. For the same compound, the bioavailability – broadly, the share of a dose that reaches the circulation, judged against a reference dose that is usually intravenous – in series [3] is above 17%. For the same compound, in series [4], the clearance was found to be 21 mL/min/kg.

(Values after ChEMBL document CHEMBL1158465, “Novel small molecule bradykinin B2 receptor antagonists” (J Med Chem, 2009).)
